ChEMBL document CHEMBL3865845 (J Med Chem, 2016)
pIC50: −log10 of the molar value. Calls of active or inactive are those of the source. The rule behind the calls is not given here.

Legend:
[1] = Inhibition of HIV1 integrase activity assessed as suppression of viral replication in human H9 cells; type: cell-based; settings: Human immunodeficiency virus 1, H9
[2] = Cytotoxicity against human MT4 cells assessed as reduction in cell viability after 2 days by CytoTox-Glo assay; type: toxicity, cell-based; settings: mt4, 48 h
[3] = tested on: Human immunodeficiency virus 1; experiment: Antiviral activity against wild type HIV1 NL4-3 infected in human MT4 cells by p24 ELISA; type: functional, cell-based; settings: Human immunodeficiency virus 1, NL4-3, MT4
Procedure, shortened: (§1)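 Replication-inhibition IC50 values in MT-4 cells, each from three separate experiments.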

[4] = Inhibition of HIV1 integrase activity assessed as suppression of viral replication in human MT2 cells; type: cell-based; settings: Human immunodeficiency virus 1, MT2
[5] = tested on: Human immunodeficiency virus 1; experiment: Potency index, ratio of IC50 for Bevirimat to IC50 for test compound for antiviral activity against bevirimat-resistant HIV1 NL4-3 harboring GagV370A mutant infected in human MT4 cells by p24 ELISA; type: functional
[6] = tested on: Human immunodeficiency virus 1; experiment: Antiviral activity against bevirimat-resistant HIV1 NL4-3 harboring GagV370A mutant infected in human MT4 cells by p24 ELISA; type: functional, cell-based; settings: Human immunodeficiency virus 1, NL4-3, MT4; procedure, shortened: as §1
[7] = tested on: Human immunodeficiency virus 1; experiment: Antiinfective activity against wild type HIV1 NL4-3 assessed as inhibition of viral infection by measuring viral infection level in human TZM-bl cells at 2 uM after 48 hrs by luciferase reporter gene assay (reference value: 100%); type: functional; parameters: scale not given: the % may be the effect or the level left
Procedure, shortened: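 NL4-3 infection of TZM-bl cells with each compound at 2 µM, read by luminescence. Infection without compound served as control. % control infection = 100 × RLU(compound)/RLU(control).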

[8] = Half life in human liver microsomes at 1 uM in presence of NADPH by LC/MS/MS analysis; type: ADME
[9] = Elimination half life in healthy humans; type: ADME; settings: human, in vivo; read-out: beta t1/2
[10] = tested on: Human immunodeficiency virus 1; experiment: Resistance index, ratio of IC50 for bevirimat-resistant HIV1 NL4-3 harboring GagV370A mutant infected in human MT4 cells to IC50 for wild type HIV1 NL4-3 infected in human MT4 cells; type: functional
[11] = tested on: Human immunodeficiency virus 1; experiment: Potency index, ratio of IC50 for Bevirimat to IC50 for test compound for antiviral activity against wild type HIV1 NL4-3 infected in human MT4 cells by p24 ELISA; type: functional
COS = experiment: Inhibition of wild type HIV1 NL4-3 Env-mediated cell-cell fusion between viral envelope expressing virus-infected African green monkey COS cells to human TZM-bl cells incubated overnight by luciferase reporter gene assay; type: cell-based; settings: Human immunodeficiency virus 1
[12] = Selectivity index, ratio of CC50 for human MT4 cells to IC50 for wild type HIV1 NL4-3 infected in human MT4 cells; type: functional
Procedure, shortened: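 Index is CC50 (cytotoxicity in MT-4 cells) divided by IC50 (inhibition of HIV-1/NL4-3 replication in MT-4 lymphocytes). Values are from three separate experiments. A ratio below 5 was scored as no selective anti-HIV activity.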

Structure (SMILES)	CC50 [2] [µM]	pIC50 [3]	further results
O=C(/C=C/c1ccc(O)c2c1[C@H](C(=O)O)[C@@H](c1ccc(O)c(O)c1)O2)O[C@H](Cc1ccc(O)c(O)c1)C(=O)O [LITHOSPERMIC ACID]			pIC50 [1]: 5.70
O=C(/C=C/c1ccc2c(c1)OCO2)N1CCNCC1	> 90	< 4.05	
C=C(C)[C@@H]1CC[C@]2(C(=O)N3CCN(C(=O)/C=C/c4ccc(OCOC)c(OCOC)c4)CC3)CC[C@]3(C)[C@H](CC[C@@H]4[C@@]5(C)CC[C@H](O)C(C)(C)[C@@H]5CC[C@]43C)[C@@H]12		< 6.00	
C=C(C)[C@@H]1CC[C@]2(C(=O)N3CCN(C(=O)/C=C/c4ccc(OCOC)c(OCOC)c4)CC3)CC[C@]3(C)[C@H](CC[C@@H]4[C@@]5(C)CC[C@H](OC(=O)CC(C)(C)C(=O)O)C(C)(C)[C@@H]5CC[C@]43C)[C@@H]12	> 4.5	7.30	
C=C(C)[C@@H]1CC[C@]2(C(=O)N3CCN(CCCCC(=O)N4CCN(C(=O)/C=C/c5ccc6c(c5)OCO6)CC4)CC3)CC[C@]3(C)[C@H](CC[C@@H]4[C@@]5(C)CC[C@H](O)C(C)(C)[C@@H]5CC[C@]43C)[C@@H]12		< 6.00	
C=C(C)[C@@H]1CC[C@]2(C(=O)N3CCN(C(=O)/C=C/c4ccc5c(c4)OCO5)CC3)CC[C@]3(C)[C@H](CC[C@@H]4[C@@]5(C)CC[C@H](O)C(C)(C)[C@@H]5CC[C@]43C)[C@@H]12		< 6.00	
C=C(C)[C@@H]1CC[C@]2(C(=O)N3CCNCC3)CC[C@]3(C)[C@H](CC[C@@H]4[C@@]5(C)CC[C@H](OC(=O)CC(C)(C)C(=O)O)C(C)(C)[C@@H]5CC[C@]43C)[C@@H]12	> 1.5	6.31	
O=C(/C=C/c1ccc(O)c(O)c1)O[C@H](C(=O)O)[C@H](OC(=O)/C=C/c1ccc(O)c(O)c1)C(=O)O [CHICORIC ACID]			pIC50 [4]: 5.38
C=C(C)[C@@H]1CC[C@]2(C(=O)N3CCN(C(=O)/C=C/c4ccc5c(c4)OCO5)CC3)CC[C@]3(C)[C@H](CC[C@@H]4[C@@]5(C)CC[C@H](OC(=O)CC(C)(C)C(=O)O)C(C)(C)[C@@H]5CC[C@]43C)[C@@H]12	> 4.5	7.72	Ratio IC50 [5]: 51; pIC50 [6]: 6.82; Activity [7]: 99%; t1/2 [8]: 2.13 h; half-life [9]: 56.3 to 69.5 h; Ratio IC50 [10]: 7.89 - 7.9; Ratio IC50 [11]: 3
O=C(/C=C/c1ccc(O)c(O)c1)O[C@@H]1C[C@](O)(C(=O)O)C[C@@H](OC(=O)/C=C/c2ccc(O)c(O)c2)[C@H]1O			pIC50 [4]: 5.72
C=C(C)[C@@H]1CC[C@]2(C(=O)O)CC[C@]3(C)[C@H](CC[C@@H]4[C@@]5(C)CC[C@H](OC(=O)CC(C)(C)C(=O)O)C(C)(C)[C@@H]5CC[C@]43C)[C@@H]12 [BEVIRIMAT]	> 4.5	7.19	pIC50 [6]: 5.11; Activity [7]: 98%; t1/2 [8]: 0.9 h
C=C(C)[C@@H]1CC[C@]2(C(=O)N3CCN(C(=O)/C=C/c4ccc(OC)c(OC)c4)CC3)CC[C@]3(C)[C@H](CC[C@@H]4[C@@]5(C)CC[C@H](OC(=O)CC(C)(C)C(=O)O)C(C)(C)[C@@H]5CC[C@]43C)[C@@H]12	> 4.5	7.54	Ratio IC50 [5]: 1.39 - 51.4; pIC50 [6]: 5.53; Ratio IC50 [10]: 102.41
O=C(O)/C=C/c1ccc2c(c1)OCO2	> 90	< 4.05	
C=C(C)[C@@H]1CC[C@]2(C(=O)N3CCN(CCCCC(=O)N4CCN(C(=O)/C=C/c5ccc6c(c5)OCO6)CC4)CC3)CC[C@]3(C)[C@H](CC[C@@H]4[C@@]5(C)CC[C@H](OC(=O)CC(C)(C)C(=O)O)C(C)(C)[C@@H]5CC[C@]43C)[C@@H]12	> 4.5	7.92	Ratio IC50 [5]: 1.39 - 51.4; pIC50 [6]: 5.26; Ratio IC50 [10]: 460.83
C=C(C)[C@@H]1CC[C@]2(C(=O)N3CCN(C(=O)/C=C/c4ccc(O)c(O)c4)CC3)CC[C@]3(C)[C@H](CC[C@@H]4[C@@]5(C)CC[C@H](OC(=O)CC(C)(C)C(=O)O)C(C)(C)[C@@H]5CC[C@]43C)[C@@H]12	> 4.5	7.55	pIC50 [6]: 5.66; Ratio IC50 [10]: 78.93
C=C(C)[C@@H]1CC[C@]2(C(=O)NCCCCCCCNC(C)=O)CC[C@]3(C)[C@H](CC[C@@H]4[C@@]5(C)CC[C@H](O)C(C)(C)[C@@H]5CC[C@]43C)[C@@H]12			inhibition (COS): Active
C=C(C)[C@@H]1CC[C@]2(C(=O)N3CCN(C(=O)/C=C/c4ccc(OC)c(OC)c4)CC3)CC[C@]3(C)[C@H](CC[C@@H]4[C@@]5(C)CC[C@H](O)C(C)(C)[C@@H]5CC[C@]43C)[C@@H]12		< 6.00	
O=C(O)/C=C/c1ccc(O)c(O)c1 [CAFFEIC ACID]		< 6.00	Ratio CC50/IC50 [12]: <5
